Laboratory results taken from ChEMBL document CHEMBL5257021 (J Med Chem, 2016).
pIC50: −log10 of the molar value. The source made the active and inactive calls. The rule behind the calls is not given here.

How the values were obtained:
[1] = test system: MDA-MB-231; test: Cytotoxicity against human MDA-MB-231 cells expressing Y1R assessed as reduction in cell viability at 25 uM treated for 8 hrs followed by culturing in proliferation medium for 72 hrs in presence of 10 equiv hY1R agonist, [F7,P34]-NPY by resazurin assay; assay type: functional, cell-based; conditions: time 80.0 hrs
Outline: (§1)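 Breast cancer cells were exposed for 8 h at 37 °C in FCS-free medium to toxic agent together with 10 equiv of hY1R agonist [F7,P34]-NPY. Cells were then washed twice and grown 72 h in culture medium. Medium-treated cells with or without agonist were set at 100% and ethanol-treated cells at 0%. Triplicate, ≥2 independent experiments.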

[2] = test system: T-47D (Homo sapiens); test: Cytotoxicity against human T47D cells expressing Y1R assessed as reduction in cell viability treated for 8 hrs followed by culturing in proliferation medium for 72 hrs by resazurin assay
[3] = test system: T47D (Homo sapiens); test: as above
[4] = test system: MDA-MB-468; test: Cytotoxicity against human MDA-MB-468 cells expressing Y1R assessed as reduction in cell viability at 10 uM treated for 8 hrs followed by culturing in proliferation medium for 72 hrs in presence of 10 equiv hY1R agonist, [F7,P34]-NPY by resazurin assay; assay type: functional, cell-based; conditions: time 80.0 hrs; outline: as §1
[5] = test system: MDA-MB-231; test: Cytotoxicity against human MDA-MB-231 cells expressing Y1R assessed as reduction in cell viability treated for 8 hrs followed by culturing in proliferation medium for 72 hrs by resazurin assay
[6] = test system: T47D; test: Cytotoxicity against human T47D cells expressing Y1R assessed as reduction in cell viability at 5 uM treated for 8 hrs followed by culturing in proliferation medium for 72 hrs in presence of 10 equiv hY1R agonist, [F7,P34]-NPY by resazurin assay; assay type: functional, cell-based; conditions: time 80.0 hrs
Outline: as §1, with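 “medium. Viability was read by resazurin (10% v/v, 2 h, ex 550/em 595 nm).” for “medium.”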

[7] = test system: MDA-MB-468; test: Cytotoxicity against human MDA-MB-468 cells expressing Y1R assessed as reduction in cell viability treated for 8 hrs followed by culturing in proliferation medium for 72 hrs by resazurin assay; assay type: functional, cell-based
[8] = Cytotoxicity against human HEK293 cells assessed as cell viability at >= 1 uM treated for 8 hrs followed by culturing in proliferation medium for 72 hrs by resazurin assay; assay type: toxicity, cell-based; conditions: read-out: Activity
Outline: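 Seeding was 6000/well for MDA-MB-231, 10000 for T-47D, and 8000 for MDA-MB-468 and HEK293. After 24 h, cells got compound at 50 to 0.01 μM in FCS-free medium for 8 h at 37 °C, were washed twice, then kept 72 h in culture medium. Resazurin 10% (v/v) was added for 2 h at 37 °C and resorufin fluorescence read (ex 550/em 595 nm). Medium-only cells were set at 100% and 70% ethanol-treated cells at 0%.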

For `CN(Cc1cnc2nc(N)nc(N)c2n1)c1ccc(C(=O)N[C@@H](CCC(=O)O)C(=O)O)cc1` [METHOTREXATE], the Activity [1] was “Active”, the pIC50 [2] was 6.30 and the pIC50 [3] was 6.30. The Activity [4] was “Active”, the pIC50 ([5]; read-out: IC50) was 4.82 and the IC50 ([5]; read-out: pIC50 (converted)) was 15800 nM. For the same molecule, the Activity [6] was “Active”, the pIC50 ([7]; read-out: IC50) was 6.70 and the IC50 ([7]; read-out: pIC50 (converted)) was 200 nM. For the same molecule, the viability at 80 h, 1 µM [8] was 65%.
